Broadly, the Ki is the dissociation constant of the complex between target and ligand, obtained from inhibition or displacement. A lower Ki goes with tighter binding. By inhibition is commonly meant the percentage by which the read-out fell short of the control. A low value points to a weak effect.

This is an account of results in ChEMBL document CHEMBL1833923, “Effects of linker elongation in a series of N-(2-benzofuranylmethyl)-N'-(methoxyphenylalkyl)piperazine σ₁ receptor ligands” (Bioorg Med Chem Lett, 2011).

For experiment [1], the target named is 5-hydroxytryptamine receptor 2B (Homo sapiens, UniProt P41595). Nature of the experiment: Displacement of [3H]LSD from 5-HT2B after 1.5 hrs by liquid scintillation counting.
The target in experiment [2] is T1, D(2) dopamine receptor (Homo sapiens, UniProt P14416). Nature of the experiment: Displacement of [3H]N-methylspiperone from D2 after 1.5 hrs by liquid scintillation counting. Background: Loss of bound radioactivity is the signal in a displacement assay; it reports binding, not function.
Experiment [3] in a line: Displacement of [3H]MK801 from PCP binding site of NMDA receptor at 10 uM after 1.5 hrs by liquid scintillation counting.
Experiment [4] has as its target Sigma non-opioid intracellular receptor 1 (Rattus norvegicus, UniProt Q9R0C9). The experiment in a line: Displacement of [3H](+)-pentazocine from sigma 1 receptor in rat brain homogenate after 2.5 hrs by liquid scintillation counting. Type of experiment: tissue-based. An outline of the steps:
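σ1 affinity by competition with [³H](+)-pentazocine in rat brain homogenate, following a modification of the Kovacs and Larson protocol. Ki determinations were run by the NIMH Psychoactive Drug Screening Program. Values are mean ± SEM from triplicate assays.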

A short description of experiment [5]: Displacement of [3H]DTG from sigma 2 receptor in rat PC12 cells after 2 hrs by liquid scintillation counting. Particulars: pc-12. Type of experiment: cell-based. An outline of the steps: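 σ2 affinity by competition with [³H]DTG in a PC12 cell preparation, following a modified Kovacs and Larson protocol. Ki determinations were run by the NIMH PDSP. Values are mean ± SEM of triplicate assays.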

For another experiment, the system named is PC-12. The experiment in a line: Selectivity ratio of Ki for sigma 2 receptor in rat PC12 cells to Ki for sigma 1 receptor in rat brain homogenates. The class given is cell-based. A digest of the protocol: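 Competition binding, done by the NIMH Psychoactive Drug Screening Program. σ1 Ki came from displacement of [³H](+)-pentazocine in rat brain homogenate, and σ2 Ki from displacement of [³H]DTG in a PC12 cell preparation. Ki values were mean with SEM from triplicate assays. The ratio is σ2 Ki divided by σ1 Ki.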

For experiment [6], the target named is T1, D(2) dopamine receptor. The experiment in a line: Displacement of [3H]N-methylspiperone from D2 at 10 uM after 1.5 hrs by liquid scintillation counting.

5-hydroxytryptamine receptor 2B, sequence (P41595 whole entry): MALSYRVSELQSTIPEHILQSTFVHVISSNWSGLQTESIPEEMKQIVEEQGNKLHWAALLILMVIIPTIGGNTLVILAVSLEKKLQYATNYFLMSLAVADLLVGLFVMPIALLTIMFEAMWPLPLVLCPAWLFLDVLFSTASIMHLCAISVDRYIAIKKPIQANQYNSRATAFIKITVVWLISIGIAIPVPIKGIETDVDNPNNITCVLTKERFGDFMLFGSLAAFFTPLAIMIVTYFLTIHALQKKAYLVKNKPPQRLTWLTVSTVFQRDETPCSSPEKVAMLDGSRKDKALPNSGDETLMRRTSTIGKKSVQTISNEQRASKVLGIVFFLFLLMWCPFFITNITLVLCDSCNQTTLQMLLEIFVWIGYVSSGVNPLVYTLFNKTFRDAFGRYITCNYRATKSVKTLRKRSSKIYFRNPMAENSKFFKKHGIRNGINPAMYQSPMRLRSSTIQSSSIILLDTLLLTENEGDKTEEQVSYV
Sigma non-opioid intracellular receptor 1, sequence (Q9R0C9 whole entry): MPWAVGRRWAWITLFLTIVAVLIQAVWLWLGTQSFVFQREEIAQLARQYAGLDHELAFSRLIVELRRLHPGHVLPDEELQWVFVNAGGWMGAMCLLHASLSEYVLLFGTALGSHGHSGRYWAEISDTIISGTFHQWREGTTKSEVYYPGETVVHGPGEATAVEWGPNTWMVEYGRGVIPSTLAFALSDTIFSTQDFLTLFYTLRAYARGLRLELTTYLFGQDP
T1 sequence (P14416 whole entry): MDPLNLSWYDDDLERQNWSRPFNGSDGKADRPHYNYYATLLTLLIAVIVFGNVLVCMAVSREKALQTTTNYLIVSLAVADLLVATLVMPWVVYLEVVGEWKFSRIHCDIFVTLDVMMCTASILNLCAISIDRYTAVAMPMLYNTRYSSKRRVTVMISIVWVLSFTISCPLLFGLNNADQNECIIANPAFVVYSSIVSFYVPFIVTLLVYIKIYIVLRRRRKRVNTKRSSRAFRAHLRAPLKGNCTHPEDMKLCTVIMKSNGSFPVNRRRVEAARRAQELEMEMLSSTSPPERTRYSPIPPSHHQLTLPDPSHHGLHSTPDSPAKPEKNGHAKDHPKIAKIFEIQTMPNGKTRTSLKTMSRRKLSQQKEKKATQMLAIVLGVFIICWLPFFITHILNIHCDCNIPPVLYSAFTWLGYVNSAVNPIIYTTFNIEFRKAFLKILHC

Regarding `COc1ccccc1CCCCN1CCN(Cc2cc3ccccc3o2)CC1`, the Ki in experiment [1] was found to be 332 nM; on D(2) dopamine receptor [2], 432 nM; in experiment [4] it was 16 nM; in experiment [5], 130 nM. In experiment [3], the inhibition was less than 50%. Moreover, the Ratio Ki in the experiment on PC-12 was 8.

In the case of `COc1ccc(CCCN2CCN(Cc3cc4ccccc4o3)CC2)cc1`, the Ki is 155 nM in experiment [1], greater than 10000 nM on D(2) dopamine receptor [2], 3.1 nM in experiment [4] and 138 nM in experiment [5]. For the same molecule, the inhibition (in experiment [3]; on D(2) dopamine receptor [6]) was less than 50% each time. For the same molecule, the Ratio Ki in the experiment with PC-12 came to 45.

`COc1ccccc1CCN1CCN(Cc2cc3ccccc3o2)CC1`: the Ki in experiment [1] turned out to be 120 nM; on D(2) dopamine receptor [2], 1650 nM; in experiment [4], 17 nM; in experiment [5] it was 81 nM. Also, in experiment [3], the inhibition is less than 50%. Further, in the experiment with PC-12, the Ratio Ki stood at 5.

In the case of `COc1ccc(CCCCN2CCN(Cc3cc4ccccc4o3)CC2)cc1`, the inhibition constant (Ki) in experiment [1] was 352 nM; on D(2) dopamine receptor [2], 5790 nM; in experiment [4], 13 nM; in experiment [5], 87 nM. Besides, the inhibition in experiment [3] was less than 50%. Further, the Ratio Ki in the experiment with PC-12 amounted to 7.

Take `c1ccc(CCCCN2CCN(Cc3cc4ccccc4o3)CC2)cc1`: the Ki in experiment [1] is 275 nM; at D(2) dopamine receptor [2], 89 nM; in experiment [4], 4.2 nM; in experiment [5] it was 18 nM. In experiment [3], this molecule gave an inhibition of less than 50%. Moreover, the Ratio Ki in the experiment on PC-12 came to 4.

With `COc1ccc(CCN2CCN(Cc3cc4ccccc4o3)CC2)cc1`, the Ki in experiment [1] amounted to 463 nM; in experiment [4], 9.4 nM; in experiment [5] it was 101 nM. Also, the inhibition (in experiment [3]; at D(2) dopamine receptor [6]) was less than 50% throughout. Also, the Ratio Ki in the experiment with PC-12 came to 11.

In the case of `c1ccc(CCN2CCN(Cc3cc4ccccc4o3)CC2)cc1`, the Ki came out at 310 nM in experiment [1], 7.3 nM in experiment [4] and 131 nM in experiment [5]. The inhibition (in experiment [3]; at D(2) dopamine receptor [6]) was less than 50% in each case. Further, the Ratio Ki with PC-12 stood at 18.

Turning to `COc1cccc(CCCN2CCN(Cc3cc4ccccc4o3)CC2)c1`, the Ki is 243 nM in experiment [1], 556 nM on D(2) dopamine receptor [2], 5.7 nM in experiment [4] and 40 nM in experiment [5]. In experiment [3], the inhibition was less than 50%. In addition, the Ratio Ki in the experiment with PC-12 worked out at 7.

Consider `COc1cccc(CCCCN2CCN(Cc3cc4ccccc4o3)CC2)c1`, for which the Ki in experiment [1] amounted to 343 nM; at D(2) dopamine receptor [2] it was 484 nM; in experiment [4], 7.6 nM; in experiment [5], 211 nM. In experiment [3], this molecule gave an inhibition of less than 50%. Moreover, in the experiment on PC-12, the Ratio Ki was determined as 28.

On to `COc1ccccc1CCCN1CCN(Cc2cc3ccccc3o2)CC1`, for which the inhibitory constant (Ki) is 628 nM in experiment [1], 5870 nM on D(2) dopamine receptor [2], 8.3 nM in experiment [4] and 53 nM in experiment [5]. Besides, in experiment [3], the inhibition is less than 50%. For the same molecule, the Ratio Ki with PC-12 was 6.

As for `COc1cccc(CCN2CCN(Cc3cc4ccccc4o3)CC2)c1`, the figures for the Ki in experiment [1], in experiment [4] and in experiment [5] were 290 nM, 13 nM and 14 nM, respectively. For the same molecule, the inhibition (in experiment [3]; at D(2) dopamine receptor [6]) was less than 50% throughout. The Ratio Ki with PC-12 came to 1.

Take `c1ccc(CCCN2CCN(Cc3cc4ccccc4o3)CC2)cc1`: the Ki in experiment [1] turned out to be 147 nM; at D(2) dopamine receptor [2] it was 1020 nM; in experiment [4], 5.7 nM; in experiment [5], 18 nM. In experiment [3], this molecule displayed an inhibition of less than 50%. In the experiment on PC-12, the Ratio Ki was 3.
